Experimental data: publication PMC8861878 (The Journal of pharmacy and pharmacology, 2020)

What was measured:
[1] = biological target: T1, UGT1A9 (Homo sapiens, UniProt O60656); type: in vitro ADME; conditions: propofol 500 μM; individual HLM n = 9; Pearson; P = 0.016
T1 sequence (O60656 26-530): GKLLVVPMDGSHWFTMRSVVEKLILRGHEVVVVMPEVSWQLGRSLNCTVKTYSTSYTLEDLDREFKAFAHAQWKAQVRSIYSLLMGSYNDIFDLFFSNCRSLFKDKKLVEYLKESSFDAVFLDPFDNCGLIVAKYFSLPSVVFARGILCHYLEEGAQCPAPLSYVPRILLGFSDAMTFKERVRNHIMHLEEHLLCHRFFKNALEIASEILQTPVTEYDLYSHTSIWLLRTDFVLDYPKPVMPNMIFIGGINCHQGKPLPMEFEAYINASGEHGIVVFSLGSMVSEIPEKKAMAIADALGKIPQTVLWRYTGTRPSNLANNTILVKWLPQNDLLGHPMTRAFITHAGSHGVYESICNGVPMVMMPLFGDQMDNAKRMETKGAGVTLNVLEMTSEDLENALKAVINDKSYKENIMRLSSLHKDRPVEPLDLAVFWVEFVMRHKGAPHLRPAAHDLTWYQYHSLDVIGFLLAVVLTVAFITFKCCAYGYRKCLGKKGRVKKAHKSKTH
Procedure, shortened: (§1)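 UDPGA-supplemented individual human liver microsomes (n = 9) in 100 μl Tris-HCl 50 mM pH 7.4 with alamethicin 22 μg/ml, D-saccharic-1,4-lactone 4.4 mM and UDPGA 3.5 mM. Incubated 37 °C for 60 min, stopped with ice-cold acetonitrile, centrifuged, supernatant analysed by UHPLC. Test compound glucuronidation rates correlated with probe glucuronidation across donors by Pearson analysis.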

[2] = biological target: T2, UGT1A1 (Homo sapiens, UniProt P22309); type: in vitro ADME; conditions: β-estradiol 50 μM; individual HLM n = 9; Pearson; P = 0.014
T2 sequence (P22309 26-533): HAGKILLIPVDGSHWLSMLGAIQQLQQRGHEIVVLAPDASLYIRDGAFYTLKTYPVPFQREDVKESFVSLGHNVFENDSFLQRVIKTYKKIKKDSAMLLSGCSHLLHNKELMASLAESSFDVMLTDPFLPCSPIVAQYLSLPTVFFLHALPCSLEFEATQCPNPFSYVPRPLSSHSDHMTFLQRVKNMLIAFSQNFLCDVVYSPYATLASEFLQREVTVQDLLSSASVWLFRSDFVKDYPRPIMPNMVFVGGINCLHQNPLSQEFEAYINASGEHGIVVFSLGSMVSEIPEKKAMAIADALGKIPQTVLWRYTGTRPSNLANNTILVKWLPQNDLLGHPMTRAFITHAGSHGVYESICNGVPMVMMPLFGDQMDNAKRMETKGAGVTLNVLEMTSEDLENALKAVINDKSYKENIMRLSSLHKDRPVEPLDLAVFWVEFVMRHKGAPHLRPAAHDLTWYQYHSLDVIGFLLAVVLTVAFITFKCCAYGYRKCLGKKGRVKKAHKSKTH
Procedure, shortened: as §1

[3] = substrate: CC(C)=CCc1c(O)ccc2c1O[C@H](c1ccc(O)cc1)CC2=O; experiment: not read; conditions: substrate inhibition model, pH 7.4, 37.0 °C
[4] = substrate: CC(C)=CCc1c(O)ccc2c1O[C@H](c1ccc(O)cc1)CC2=O; experiment: cells, lysate or membranes named; type: in vitro ADME, human; conditions: pH 7.4, 37.0 °C
[5] = other: formation of G1, substrate inhibition model
[6] = other: formation of G2, substrate inhibition model

## CC(C)=CCc1c(O[C@@H]2O[C@H](C(=O)O)[C@@H](O)[C@H](O)[C@H]2O)ccc2c1O[C@H](c1ccc(O)cc1)CC2=O [G1, isobavachin-7-O-glucuronide]
[1]
  correlation factor r: 0.767
[2]
  correlation factor r: 0.774

B1: CYP1A2 (Homo sapiens) (protein)
chain: MALSQSVPFSATELLLASAIFCLVFWVLKGLRPRVPKGLKSPPEPWGWPLLGHVLTLGKNPHLALSRMSQRYGDVLQIRIGSTPVLVLSRLDTIRQALVRQGDDFKGRPDLYTSTLITDGQSLTFSTDSGPVWAARRRLAQNALNTFSIASDPASSSSCYLEEHVSKEAKALISRLQELMAGPGHFDPYNQVVVSVANVIGAMCFGQHFPESSDEMLSLVKNTHEFVETASSGNPLDFFPILRYLPNPALQRFKAFNQRFLWFLQKTVQEHYQDFDKNSVRDITGALFKHSKKGPRASGNLIPQEKIVNLVNDIFGAGFDTVTTAISWSLMYLVTKPEIQRKIQKELDTVIGRERRPRLSDRPQLPYLEAFILETFRHSSFLPFTIPHSTTRDTTLNGFYIPKKCCVFVNQWQVNHDPELWEDPSEFRPERFLTADGTAINKPLSEKMMLFGMGKRRCIGEVLAKWEIFLFLAILLQQLEFSVPPGVKVDLTPIYGLTMKHARCEHVQARLRFSIN
[3]; other: formation of M1
  K0.5: 5.08 ± 0.54 µM
  Vmax: 0.000312 µmol/min/mg
  Vmax/Km: 61.4 µL/min/mg
[3]; other: formation of M3
  K0.5: 19.81 ± 9.47 µM
  Vmax: 0.000173 µmol/min/mg
  Vmax/Km: 8.75 µL/min/mg

B2: UGT1A9 (Homo sapiens) (protein)
chain: GKLLVVPMDGSHWFTMRSVVEKLILRGHEVVVVMPEVSWQLGRSLNCTVKTYSTSYTLEDLDREFKAFAHAQWKAQVRSIYSLLMGSYNDIFDLFFSNCRSLFKDKKLVEYLKESSFDAVFLDPFDNCGLIVAKYFSLPSVVFARGILCHYLEEGAQCPAPLSYVPRILLGFSDAMTFKERVRNHIMHLEEHLLCHRFFKNALEIASEILQTPVTEYDLYSHTSIWLLRTDFVLDYPKPVMPNMIFIGGINCHQGKPLPMEFEAYINASGEHGIVVFSLGSMVSEIPEKKAMAIADALGKIPQTVLWRYTGTRPSNLANNTILVKWLPQNDLLGHPMTRAFITHAGSHGVYESICNGVPMVMMPLFGDQMDNAKRMETKGAGVTLNVLEMTSEDLENALKAVINDKSYKENIMRLSSLHKDRPVEPLDLAVFWVEFVMRHKGAPHLRPAAHDLTWYQYHSLDVIGFLLAVVLTVAFITFKCCAYGYRKCLGKKGRVKKAHKSKTH
[4]; [5]
  K0.5: 15.63 ± 3.12 µM

B3: UGT2B4 (Homo sapiens) (protein)
chain: GKVLVWPTEFSHWMNIKTILDELVQRGHEVTVLASSASISFDPNSPSTLKFEVYPVSLTKTEFEDIIKQLVKRWAELPKDTFWSYFSQVQEIMWTFNDILRKFCKDIVSNKKLMKKLQESRFDVVLADAVFPFGELLAELLKIPFVYSLRFSPGYAIEKHSGGLLFPPSYVPVVMSELSDQMTFIERVKNMIYVLYFEFWFQIFDMKKWDQFYSEVLGRPTTLSETMAKADIWLIRNYWDFQFPHPLLPNVEFVGGLHCKPAKPLPKEMEEFVQSSGENGVVVFSLGSMVSNTSEERANVIASALAKIPQKVLWRFDGNKPDTLGLNTRLYKWIPQNDLLGHPKTRAFITHGGANGIYEAIYHGIPMVGVPLFADQPDNIAHMKAKGAAVSLDFHTMSSTDLLNALKTVINDPLYKENAMKLSRIHHDQPVKPLDRAVFWIEFVMRHKGAKHLRVAAHDLTWFQYHSLDVTGFLLACVATVIFIITKCLFCVWKFVRTGKKGKRD
[4]; other: formation of G1, Michaelis–Menten model
  K0.5: 2.66 ± 0.28 µM

B4: UGT1A7 (Homo sapiens) (protein)
chain: GKLLVVPMDGSHWFTMQSVVEKLILRGHEVVVVMPEVSWQLGRSLNCTVKTYSTSYTLEDQDREFMVFADARWTAPLRSAFSLLTSSSNGIFDLFFSNCRSLFNDRKLVEYLKESCFDAVFLDPFDACGLIVAKYFSLPSVVFARGIFCHYLEEGAQCPAPLSYVPRLLLGFSDAMTFKERVWNHIMHLEEHLFCPYFFKNVLEIASEILQTPVTAYDLYSHTSIWLLRTDFVLEYPKPVMPNMIFIGGINCHQGKPVPMEFEAYINASGEHGIVVFSLGSMVSEIPEKKAMAIADALGKIPQTVLWRYTGTRPSNLANNTILVKWLPQNDLLGHPMTRAFITHAGSHGVYESICNGVPMVMMPLFGDQMDNAKRMETKGAGVTLNVLEMTSEDLENALKAVINDKSYKENIMRLSSLHKDRPVEPLDLAVFWVEFVMRHKGAPHLRPAAHDLTWYQYHSLDVIGFLLAVVLTVAFITFKCCAYGYRKCLGKKGRVKKAHKSKTH
[4]; [5]
  K0.5: 32.91 ± 5.76 µM

B5: UGT1A6 (Homo sapiens) (protein)
chain: DKLLVVPQDGSHWLSMKDIVEVLSDRGHEIVVVVPEVNLLLKESKYYTRKIYPVPYDQEELKNRYQSFGNNHFAERSFLTAPQTEYRNNMIVIGLYFINCQSLLQDRDTLNFFKESKFDALFTDPALPCGVILAEYLGLPSVYLFRGFPCSLEHTFSRSPDPVSYIPRCYTKFSDHMTFSQRVANFLVNLLEPYLFYCLFSKYEELASAVLKRDVDIITLYQKVSVWLLRYDFVLEYPRPVMPNMVFIGGINCKKRKDLSQEFEAYINASGEHGIVVFSLGSMVSEIPEKKAMAIADALGKIPQTVLWRYTGTRPSNLANNTILVKWLPQNDLLGHPMTRAFITHAGSHGVYESICNGVPMVMMPLFGDQMDNAKRMETKGAGVTLNVLEMTSEDLENALKAVINDKSYKENIMRLSSLHKDRPVEPLDLAVFWVEFVMRHKGAPHLRPAAHDLTWYQYHSLDVIGFLLAVVLTVAFITFKCCAYGYRKCLGKKGRVKKAHKSKTH
[4]; [5]
  K0.5: 67.66 ± 16.32 µM
  Vmax: 0.00382 µmol/min/mg
  Vmax/Km: 56.5 µL/min/mg
[4]; [6]
  K0.5: 31.85 ± 6.28 µM
  Vmax: 0.000342 µmol/min/mg
  Vmax/Km: 10.7 µL/min/mg

B6: UGT1A1 (Homo sapiens) (protein)
chain: HAGKILLIPVDGSHWLSMLGAIQQLQQRGHEIVVLAPDASLYIRDGAFYTLKTYPVPFQREDVKESFVSLGHNVFENDSFLQRVIKTYKKIKKDSAMLLSGCSHLLHNKELMASLAESSFDVMLTDPFLPCSPIVAQYLSLPTVFFLHALPCSLEFEATQCPNPFSYVPRPLSSHSDHMTFLQRVKNMLIAFSQNFLCDVVYSPYATLASEFLQREVTVQDLLSSASVWLFRSDFVKDYPRPIMPNMVFVGGINCLHQNPLSQEFEAYINASGEHGIVVFSLGSMVSEIPEKKAMAIADALGKIPQTVLWRYTGTRPSNLANNTILVKWLPQNDLLGHPMTRAFITHAGSHGVYESICNGVPMVMMPLFGDQMDNAKRMETKGAGVTLNVLEMTSEDLENALKAVINDKSYKENIMRLSSLHKDRPVEPLDLAVFWVEFVMRHKGAPHLRPAAHDLTWYQYHSLDVIGFLLAVVLTVAFITFKCCAYGYRKCLGKKGRVKKAHKSKTH
[4]; [5]
  K0.5: 41.84 ± 8.25 µM

B7: UGT1A8 (Homo sapiens) (protein)
chain: GKLLVVPMDGSHWFTMQSVVEKLILRGHEVVVVMPEVSWQLGKSLNCTVKTYSTSYTLEDLDREFMDFADAQWKAQVRSLFSLFLSSSNGFFNLFFSHCRSLFNDRKLVEYLKESSFDAVFLDPFDACGLIVAKYFSLPSVVFARGIACHYLEEGAQCPAPLSYVPRILLGFSDAMTFKERVRNHIMHLEEHLFCQYFSKNALEIASEILQTPVTAYDLYSHTSIWLLRTDFVLDYPKPVMPNMIFIGGINCHQGKPLPMEFEAYINASGEHGIVVFSLGSMVSEIPEKKAMAIADALGKIPQTVLWRYTGTRPSNLANNTILVKWLPQNDLLGHPMTRAFITHAGSHGVYESICNGVPMVMMPLFGDQMDNAKRMETKGAGVTLNVLEMTSEDLENALKAVINDKSYKENIMRLSSLHKDRPVEPLDLAVFWVEFVMRHKGAPHLRPAAHDLTWYQYHSLDVIGFLLAVVLTVAFITFKCCAYGYRKCLGKKGRVKKAHKSKTH
[4]; [5]
  K0.5: 34.71 ± 6.45 µM

B8: CYP2C19 (Homo sapiens) (protein)
chain: MDPFVVLVLCLSCLLLLSIWRQSSGRGKLPPGPTPLPVIGNILQIDIKDVSKSLTNLSKIYGPVFTLYFGLERMVVLHGYEVVKEALIDLGEEFSGRGHFPLAERANRGFGIVFSNGKRWKEIRRFSLMTLRNFGMGKRSIEDRVQEEARCLVEELRKTKASPCDPTFILGCAPCNVICSIIFQKRFDYKDQQFLNLMEKLNENIRIVSTPWIQICNNFPTIIDYFPGTHNKLLKNLAFMESDILEKVKEHQESMDINNPRDFIDCFLIKMEKEKQNQQSEFTIENLVITAADLLGAGTETTSTTLRYALLLLLKHPEVTAKVQEEIERVIGRNRSPCMQDRGHMPYTDAVVHEVQRYIDLIPTSLPHAVTCDVKFRNYLIPKGTTILTSLTSVLHDNKEFPNPEMFDPRHFLDEGGNFKKSNYFMPFSAGKRICVGEGLARMELFLFLTFILQNFNLKSLIDPKDLDTTPVVNGFASVPPFYQLCFIPV
[3]; other: formation of M1
  K0.5: 56.54 ± 16.3 µM
  Vmax: 0.00252 µmol/min/mg
  Vmax/Km: 44.5 µL/min/mg
[3]; other: formation of M3
  K0.5: 16.81 ± 5.02 µM
  Vmax: 0.0013 µmol/min/mg
  Vmax/Km: 77.3 µL/min/mg
